Source: ChEMBL document CHEMBL3576847, “Discovery of 1-(3,3-dimethylbutyl)-3-(2-fluoro-4-methyl-5-(7-methyl-2-(methylamino)pyrido[2,3-d]pyrimidin-6-yl)phenyl)urea (LY3009120) as a pan-RAF inhibitor with minimal paradoxical activation and activity against BRAF or RAS mutant tumor cells” (J Med Chem, 2015)
Converted amounts (≈) assume the structure as drawn. Values belong to the compound of their own block, whether it stands above or below them. The source made the active and inactive calls. The calls are words filed in the database; no cut-off is given here.

Tests used:
[1] = Solubility of the compound in simulated fed intestinal fluid; assay type: ADME
[2] = biological target: Serine/threonine-protein kinase B-raf (Homo sapiens, UniProt P15056); experiment: Inhibition of wild type BRAF (unknown origin) assessed as ADP formation measured for 5 hrs by pyruvate kinase/lactate dehydrogenase coupled assay in presence of ATP, MEK1, NADH
Chain of Serine/threonine-protein kinase B-raf (Homo sapiens, UniProt P15056) (P15056 whole entry): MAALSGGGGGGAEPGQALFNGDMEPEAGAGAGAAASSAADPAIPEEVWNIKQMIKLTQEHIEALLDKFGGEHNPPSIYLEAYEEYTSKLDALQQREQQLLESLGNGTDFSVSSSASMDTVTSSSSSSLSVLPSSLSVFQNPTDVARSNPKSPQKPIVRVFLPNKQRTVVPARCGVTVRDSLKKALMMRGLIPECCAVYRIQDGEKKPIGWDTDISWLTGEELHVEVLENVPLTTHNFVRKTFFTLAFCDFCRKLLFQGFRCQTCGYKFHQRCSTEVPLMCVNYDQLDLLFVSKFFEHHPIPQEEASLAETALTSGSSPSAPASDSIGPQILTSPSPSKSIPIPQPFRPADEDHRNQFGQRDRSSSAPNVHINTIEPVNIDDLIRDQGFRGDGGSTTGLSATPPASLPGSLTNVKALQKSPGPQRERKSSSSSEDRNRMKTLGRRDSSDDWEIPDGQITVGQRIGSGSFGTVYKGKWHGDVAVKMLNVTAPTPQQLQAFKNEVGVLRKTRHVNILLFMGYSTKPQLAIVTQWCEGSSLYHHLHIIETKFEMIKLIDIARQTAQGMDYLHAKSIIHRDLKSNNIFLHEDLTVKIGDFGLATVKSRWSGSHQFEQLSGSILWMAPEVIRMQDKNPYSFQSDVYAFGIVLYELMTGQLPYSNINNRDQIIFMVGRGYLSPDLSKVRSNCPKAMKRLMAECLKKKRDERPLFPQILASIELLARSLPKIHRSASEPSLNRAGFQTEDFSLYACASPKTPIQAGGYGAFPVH

[3] = biological target: T1, Serine/threonine-protein kinase B-raf (Homo sapiens, UniProt P15056, V600E); experiment: Inhibition of BRAF V600E mutant in human A375 cells assessed as inhibition of ERK phosphorylation measured after 72 hrs by ELISA assay; assay type: cell-based, A-375
T1 sequence (P15056 2-766 V600E limits assumed): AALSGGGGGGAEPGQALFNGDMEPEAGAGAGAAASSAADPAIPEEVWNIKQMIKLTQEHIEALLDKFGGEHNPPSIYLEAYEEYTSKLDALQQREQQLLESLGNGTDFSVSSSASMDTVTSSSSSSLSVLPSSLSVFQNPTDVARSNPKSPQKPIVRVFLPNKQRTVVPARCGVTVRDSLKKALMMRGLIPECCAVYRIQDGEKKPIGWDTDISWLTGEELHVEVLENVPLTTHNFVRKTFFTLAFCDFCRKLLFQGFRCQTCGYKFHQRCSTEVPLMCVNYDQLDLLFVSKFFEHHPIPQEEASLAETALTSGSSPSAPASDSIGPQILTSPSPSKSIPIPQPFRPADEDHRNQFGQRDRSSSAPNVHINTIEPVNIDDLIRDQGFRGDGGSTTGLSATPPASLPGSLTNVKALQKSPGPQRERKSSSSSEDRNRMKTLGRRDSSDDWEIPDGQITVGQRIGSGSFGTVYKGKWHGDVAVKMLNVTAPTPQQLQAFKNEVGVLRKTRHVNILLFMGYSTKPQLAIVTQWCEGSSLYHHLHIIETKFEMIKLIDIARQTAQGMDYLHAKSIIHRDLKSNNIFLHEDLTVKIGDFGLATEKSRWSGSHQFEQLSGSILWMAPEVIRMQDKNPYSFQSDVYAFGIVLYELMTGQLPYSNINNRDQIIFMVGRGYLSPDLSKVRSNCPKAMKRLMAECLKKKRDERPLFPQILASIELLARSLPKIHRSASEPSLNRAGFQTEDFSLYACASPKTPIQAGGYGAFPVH

[4] = Oral bioavailability in dog administered as suspension; assay type: ADME, organism-based, Canis lupus familiaris; conditions: in vivo
GTPase KRas = GTPase KRas (Homo sapiens, UniProt P01116, G13D); experiment: Inhibition of KRAS G13D mutant in human HCT116 cells assessed as inhibition of ERK phosphorylation by ELISA; assay type: cell-based, HCT-116
Chain of GTPase KRas (P01116 whole entry G13D): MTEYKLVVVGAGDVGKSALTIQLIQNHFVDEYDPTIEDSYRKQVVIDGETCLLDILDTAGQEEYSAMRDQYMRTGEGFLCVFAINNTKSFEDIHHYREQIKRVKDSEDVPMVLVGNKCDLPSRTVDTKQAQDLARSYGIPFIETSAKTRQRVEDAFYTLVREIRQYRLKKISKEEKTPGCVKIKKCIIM
How it was run: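 HCT116 cells (KRAS G13D, BRAF WT; RAF signalling via CRAF) were treated with compound, and the change in cellular phospho-ERK was measured. IC50 was taken as the concentration inhibiting phospho-ERK.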

A-375 [5] = experiment: cells; conditions: Homo sapiens, A-375, 72 h
[6] = Clearance in po dosed rat administered as suspension; assay type: ADME, organism-based; conditions: in vivo
[7] = biological target: T1, Serine/threonine-protein kinase B-raf; experiment: Inhibition of recombinant BRAF V600E mutant (unknown origin) assessed as ADP formation measured for 5 hrs by pyruvate kinase/lactate dehydrogenase coupled assay in presence of ATP, MEK1, NADH
[8] = Clearance in po dosed dog administered as suspension; assay type: ADME, organism-based, Canis lupus familiaris; conditions: in vivo
[9] = Oral bioavailability in rat administered as suspension; assay type: ADME, organism-based; conditions: in vivo
[10] = Solubility of the compound in simulated fasted intestinal fluid; assay type: ADME
[11] = biological target: Vascular endothelial growth factor receptor 2 (Homo sapiens, UniProt P35968); experiment: Inhibition of KDR (unknown origin)
Chain of Vascular endothelial growth factor receptor 2 (P35968 whole entry): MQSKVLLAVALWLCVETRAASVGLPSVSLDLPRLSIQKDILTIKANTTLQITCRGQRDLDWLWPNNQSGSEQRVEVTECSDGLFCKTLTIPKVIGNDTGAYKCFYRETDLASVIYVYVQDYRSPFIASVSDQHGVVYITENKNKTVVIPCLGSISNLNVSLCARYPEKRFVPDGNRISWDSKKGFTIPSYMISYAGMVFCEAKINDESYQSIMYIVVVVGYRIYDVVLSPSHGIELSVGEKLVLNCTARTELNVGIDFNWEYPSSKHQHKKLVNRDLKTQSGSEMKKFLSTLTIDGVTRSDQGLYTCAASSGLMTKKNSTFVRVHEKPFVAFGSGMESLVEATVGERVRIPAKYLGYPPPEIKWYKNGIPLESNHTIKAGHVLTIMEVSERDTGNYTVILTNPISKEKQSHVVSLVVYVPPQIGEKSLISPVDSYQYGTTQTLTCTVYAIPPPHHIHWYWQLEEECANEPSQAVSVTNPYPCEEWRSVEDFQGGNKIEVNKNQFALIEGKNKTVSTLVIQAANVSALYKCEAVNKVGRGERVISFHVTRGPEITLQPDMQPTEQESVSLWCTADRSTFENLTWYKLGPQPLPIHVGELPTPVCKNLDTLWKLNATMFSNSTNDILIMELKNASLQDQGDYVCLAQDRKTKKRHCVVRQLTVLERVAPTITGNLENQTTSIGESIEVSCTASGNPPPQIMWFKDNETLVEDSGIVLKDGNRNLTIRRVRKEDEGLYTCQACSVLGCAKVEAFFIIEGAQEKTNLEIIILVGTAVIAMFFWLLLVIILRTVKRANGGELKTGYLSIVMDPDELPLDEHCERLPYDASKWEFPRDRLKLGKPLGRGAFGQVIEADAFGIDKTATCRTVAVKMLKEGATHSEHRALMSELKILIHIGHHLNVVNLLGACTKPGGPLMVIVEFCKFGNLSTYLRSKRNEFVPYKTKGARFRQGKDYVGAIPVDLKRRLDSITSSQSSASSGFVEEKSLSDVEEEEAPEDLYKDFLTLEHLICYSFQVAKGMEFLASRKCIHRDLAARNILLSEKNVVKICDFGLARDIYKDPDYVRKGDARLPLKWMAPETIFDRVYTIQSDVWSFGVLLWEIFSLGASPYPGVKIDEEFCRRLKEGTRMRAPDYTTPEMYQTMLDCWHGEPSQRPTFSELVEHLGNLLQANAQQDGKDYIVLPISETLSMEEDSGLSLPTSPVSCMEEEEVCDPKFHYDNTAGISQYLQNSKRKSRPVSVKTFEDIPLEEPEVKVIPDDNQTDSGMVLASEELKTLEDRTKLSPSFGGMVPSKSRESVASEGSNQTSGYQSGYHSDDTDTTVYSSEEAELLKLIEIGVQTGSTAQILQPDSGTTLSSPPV

[12] = biological target: Dual specificity mitogen-activated protein kinase kinase; MEK1/2 (Homo sapiens, UniProt P36507+Q02750); experiment: Inhibition of MEK (unknown origin)
[13] = biological target: RAF proto-oncogene serine/threonine-protein kinase (Homo sapiens, UniProt P04049); experiment: Inhibition of wild type CRAF (unknown origin) assessed as ADP formation measured for 5 hrs by pyruvate kinase/lactate dehydrogenase coupled assay in presence of ATP, MEK1, PEP, NADH
Chain of RAF proto-oncogene serine/threonine-protein kinase (P04049 whole entry): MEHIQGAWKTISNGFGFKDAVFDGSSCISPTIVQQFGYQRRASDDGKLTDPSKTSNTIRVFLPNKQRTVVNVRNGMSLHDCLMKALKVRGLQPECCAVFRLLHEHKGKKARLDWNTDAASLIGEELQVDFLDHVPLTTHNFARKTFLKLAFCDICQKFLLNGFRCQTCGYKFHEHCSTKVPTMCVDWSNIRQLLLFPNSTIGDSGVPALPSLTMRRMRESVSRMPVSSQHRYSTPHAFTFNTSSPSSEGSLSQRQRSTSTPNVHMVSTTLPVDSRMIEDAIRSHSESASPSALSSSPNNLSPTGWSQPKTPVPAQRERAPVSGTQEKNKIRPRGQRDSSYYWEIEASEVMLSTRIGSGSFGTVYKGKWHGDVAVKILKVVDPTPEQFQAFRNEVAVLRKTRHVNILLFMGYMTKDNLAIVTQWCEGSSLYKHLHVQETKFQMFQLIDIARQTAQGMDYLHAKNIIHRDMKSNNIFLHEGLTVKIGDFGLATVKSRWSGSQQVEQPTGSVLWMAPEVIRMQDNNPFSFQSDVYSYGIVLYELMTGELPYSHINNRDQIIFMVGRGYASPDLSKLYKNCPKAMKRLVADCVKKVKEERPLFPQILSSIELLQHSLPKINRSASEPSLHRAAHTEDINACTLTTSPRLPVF

HCT-116 [14] = experiment: cells; conditions: Homo sapiens, HCT-116, 67 h
[15] = biological target: Serine/threonine-protein kinase A-Raf (Homo sapiens, UniProt P10398); experiment: Competitive binding affinity to ARAF in human A375 cells after 15 mins in presence of ATP analogue; assay type: cell-based, A-375
Chain of Serine/threonine-protein kinase A-Raf (P10398 whole entry): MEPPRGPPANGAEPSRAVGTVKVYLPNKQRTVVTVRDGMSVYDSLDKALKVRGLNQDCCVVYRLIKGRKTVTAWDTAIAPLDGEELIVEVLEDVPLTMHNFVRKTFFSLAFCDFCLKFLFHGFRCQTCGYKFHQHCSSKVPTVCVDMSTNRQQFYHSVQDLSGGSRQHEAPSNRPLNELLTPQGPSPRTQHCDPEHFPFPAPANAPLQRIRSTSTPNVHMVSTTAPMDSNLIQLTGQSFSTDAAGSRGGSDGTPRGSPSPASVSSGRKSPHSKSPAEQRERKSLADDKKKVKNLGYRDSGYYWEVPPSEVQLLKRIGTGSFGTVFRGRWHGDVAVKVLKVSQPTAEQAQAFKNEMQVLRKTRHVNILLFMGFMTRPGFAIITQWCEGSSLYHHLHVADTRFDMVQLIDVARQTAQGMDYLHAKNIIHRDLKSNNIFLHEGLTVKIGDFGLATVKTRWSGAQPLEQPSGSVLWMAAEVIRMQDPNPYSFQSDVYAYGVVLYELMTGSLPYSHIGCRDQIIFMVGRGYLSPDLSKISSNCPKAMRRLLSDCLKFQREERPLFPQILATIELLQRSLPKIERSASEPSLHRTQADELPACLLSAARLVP

Mus musculus [16] = experiment: In vivo inhibition of BRAF V600E mutant in human A375 cells xenografted in po dosed athymic nu/nu mouse assessed as plasma concentration required to inhibit ERK phosphorylation by 50%; assay type: functional, A-375
[17] = Paradoxical activation of RAS/RAF/MEK signaling pathway in human HCT116 cells expressing wild type BRAF assessed as ERK phosphorylation at >100 nM; assay type: cell-based; conditions: HCT-116
A-375 [18] = experiment: Antitumor activity against human A375 cells expressing BRAF V600E mutant xenografted in athymic nu/nu mouse assessed as tumor regression at 20 to 30 mg/kg, po bid administered for 15 days; assay type: functional, organism-based
How it was run: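 Mice bearing A375 (BRAF V600E) or HCT116 (KRAS mutant) xenografts were dosed orally b.i.d. for 15 days. Doses were 20 and 30 mg/kg for A375 and 40 mg/kg for HCT116. Tumor volume and body weight were monitored.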

[19] = Paradoxical activation of RAS/RAF/MEK signaling pathway in human HCT116 cells expressing wild type BRAF assessed as ERK phosphorylation at <100 nM; assay type: cell-based; conditions: HCT-116
HCT-116 [20] = experiment: Antitumor activity against human HCT116 cells expressing KRAS mutant xenografted in athymic nu/nu mouse at 40 mg/kg, po bid administered for 15 days
Mus musculus [21] = experiment: Toxicity in athymic nu/nu mouse xenografted with human HCT116 cells expressing KRAS mutant assessed as body weight loss at 40 mg/kg, po bid administered for 15 days; assay type: organism-based, HCT-116; conditions: in vivo, 360 h
How it was run: (§1)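 Nude mice bearing A375 (BRAF V600E) or HCT116 (KRAS mutant) xenografts given oral b.i.d. doses, 20 and 30 mg/kg (A375) or 40 mg/kg (HCT116), for 15 days; body weight monitored.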

Mus musculus [22] = experiment: Toxicity in athymic nu/nu mouse xenografted with human A375 cells expressing BRAF V600E mutant assessed as body weight loss at 20 to 30 mg/kg, po bid administered for 15 days; assay type: organism-based, A-375; conditions: in vivo, 360 h; how it was run: as §1
Mus musculus [23] = experiment: In vivo inhibition of BRAF V600E mutant in human A375 cells xenografted in po dosed athymic nu/nu mouse assessed as inhibition of ERK phosphorylation by ELISA; assay type: functional
Mus musculus [24] = experiment: In vivo inhibition of BRAF V600E mutant in human A375 cells xenografted in po dosed athymic nu/nu mouse assessed as inhibition of MEK phosphorylation by ELISA; assay type: functional, organism-based; conditions: A-375
Mus musculus [25] = experiment: In vivo inhibition of BRAF V600E mutant in human A375 cells xenografted in po dosed athymic nu/nu mouse assessed as plasma concentration required to inhibit ERK phosphorylation by 80%; assay type: functional, A-375

SMILES: CNc1cc2c(cn1)cc(-c1ccc(F)c(NC(=O)Nc3cc(C(C)(C)C)no3)c1)c(=O)n2[C@H]1CCOC1
solubility [1]: 2 µg/mL (≈ 3.84 µM) | IC50 [2]: 18 nM | IC50 [3]: 6.8 nM | bioavailability [4]: < 10% | IC50 (GTPase KRas): 57 nM | IC50 (A-375 [5]): 6.1 nM | CL/F [6]: 50 mL/min/kg | IC50 [7]: 1 nM | CL/F [8]: 6 mL/min/kg | bioavailability [9]: < 10% | solubility [10]: 1 µg/mL (≈ 1.92 µM) | IC50 [11]: 0.46 nM | IC50 [12]: 2900 nM | IC50 [13]: 3.1 nM | IC50 (HCT-116 [14]): 32 nM

IC50 (A-375 [5]): 33 nM | IC50 [7]: 7.9 nM | IC50 [11]: 540 nM | IC50 (HCT-116 [14]): 190 nM
SMILES: Cc1cc(F)c(NC(=O)NCCC(C)(C)C)cc1-c1cc2cnc(N)nc2nc1C

SMILES: CC(C)(C)c1nc(-c2cccc(NS(=O)(=O)c3c(F)cccc3F)c2F)c(-c2ccnc(N)n2)s1 [DABRAFENIB]
IC50 (GTPase KRas): 5880 nM | IC50 [15]: 26 nM

SMILES: CNc1cc2nc(C)c(-c3cc(NC(=O)NC[C@@H](O)C(C)(C)C)c(F)cc3C)cc2cn1
IC50 [2]: 39 nM | IC50 [3]: 22 nM | IC50 (GTPase KRas): 160 nM | IC50 (A-375 [5]): 10 nM | Activity (Mus musculus [16]): 3.1 µM | Activity [17]: inactive | Activity (A-375 [18]): Active | IC50 [7]: 7.7 nM | Activity [19]: Active | Activity (HCT-116 [20]): Active | Activity (Mus musculus [21]): Non-toxic | Activity (Mus musculus [22]): Non-toxic | inhibition (Mus musculus [23]; A-375): Dose-dependent effect | ED50 (Mus musculus [23]; A-375, po): 1.7 mg/kg | ED80 (Mus musculus [23]; A-375, po): 5.7 mg/kg | IC50 [11]: 750 nM | inhibition (Mus musculus [24]): Dose-dependent effect | IC50 [12]: 15000 nM | IC50 [13]: 7.2 nM | INH (Mus musculus [25]): 7661 ng/mL | IC50 (HCT-116 [14]): 174 nM

SMILES: CNc1ncc2cc(-c3ccc(F)c(NC(=O)NCCC(C)(C)C)c3)c(C)nc2n1
IC50 [2]: 18 nM | IC50 [3]: 110 nM | IC50 (GTPase KRas): 48 nM | IC50 (A-375 [5]): 26 nM | IC50 [7]: 7.6 nM | IC50 [11]: 750 nM | IC50 [12]: > 20000 nM | IC50 [13]: 2.8 nM | IC50 (HCT-116 [14]): 280 nM

SMILES: CNc1cc2nc(C)c(-c3ccc(F)c(NC(=O)NCCC(C)(C)C)c3)cc2cn1
IC50 [2]: 8.4 nM | IC50 [3]: 82 nM | IC50 (GTPase KRas): 46 nM | IC50 (A-375 [5]): 40 nM | IC50 [7]: 3 nM | IC50 [11]: 33 nM | IC50 [12]: > 20000 nM | IC50 [13]: 1.6 nM | IC50 (HCT-116 [14]): 160 nM
